Experimental findings from ChEMBL document CHEMBL1156682, “Synthesis and antioxidant activity evaluation of new hexahydropyrimido[5,4-c]quinoline-2,5-diones and 2-thioxohexahydropyrimido[5,4-c]quinoline-5-ones obtained by Biginelli reaction in two steps” (Eur J Med Chem, 2008) are described below.

Common to all, as to assay type: functional
Experiment [1] in a line: Antioxidant activity assessed as hydroxyl radical scavenging activity at 100 uM/L after 2 hrs. The gist of the method:
(§1)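 Hydroxyl radical scavenging by benzoic acid hydroxylation, with OH· generated by Fenton reaction. Sample was mixed with phosphate buffer (pH 7.4, 0.1 mol), then H2O2 solution (10 mmol) was added, and the mixture was incubated at 37 °C for 2 h. Fluorescence of the hydroxylated benzoic acid was read at excitation 305 nm, emission 407 nm.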

Experiment [2] has as its system Radical scavenging activity. As to the kind of experiment: Antioxidant activity assessed as DPPH radical scavenging activity at 50 uM/L after 2 hrs. A digest of the protocol: (§2)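 DPPH radical scavenging read as absorbance at 517 nm. %RSA = [(A_DPPH − A_S)/A_DPPH] × 100, where A_S is absorbance with compound added at a given level and A_DPPH is absorbance of DPPH solution alone. Mean of three independent samples per compound.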
Background: The DPPH test is a chemical assay of radical scavenging.

Experiment [3] deals with Radical scavenging activity. As to the kind of experiment: Antioxidant activity assessed as DPPH radical scavenging activity at 200 uM/L after 2 hrs. The gist of the method: as §2
In experiment [4] the test system is Radical scavenging activity. Kind of experiment: Antioxidant activity assessed as DPPH radical scavenging activity at 100 uM/L after 2 hrs. A digest of the protocol: as §2
Experiment [5] can be described thus: Antioxidant activity assessed as hydroxyl radical scavenging activity at 150 uM/L after 2 hrs. A digest of the protocol:
as §1

Experiment [6] concerns Radical scavenging activity. Kind of experiment: Antioxidant activity assessed as DPPH radical scavenging activity at 150 uM/L after 2 hrs. The gist of the method: as §2
Experiment [7] in a line: Antioxidant activity assessed as hydroxyl radical scavenging activity at 20 uM/L after 2 hrs. A digest of the protocol: as §1
Experiment [8] is described as follows: Antioxidant activity assessed as hydroxyl radical scavenging activity at 50 uM/L after 2 hrs. The gist of the method: as §1
The subject of experiment [9] is Radical scavenging activity. As to the kind of experiment: Antioxidant activity assessed as DPPH radical scavenging activity at 250 uM/L after 2 hrs. The gist of the method:
as §2

Experiment [10] in a line: Antioxidant activity assessed as hydroxyl radical scavenging activity at 200 uM/L after 2 hrs. A digest of the protocol:
as §1

As for `CC1=C2C(=O)Nc3cccc(Cl)c3C2NC(=O)N1C` (stereo not given), the Activity in experiment [1] amounted to 80.9%; in experiment [2] it was 1.5%; in experiment [3] it was 5.4%; in experiment [4], 2.1%; in [5], 83.2%; in [6], 5%. Also, the Activity came to 67.1% in experiment [7], 72.8% in [8], 7.6% in experiment [9] and 83.3% in [10].

Turning to `CC1=C2C(=O)Nc3cccc(F)c3C2NC(=S)N1C` (stereo not given), the Activity in experiment [1] came to 80.2%; in experiment [2] it was 3.3%; in experiment [3], 17.4%; in [4], 8.6%; in experiment [5], 81.5%; in [6] it was 12.4%. For the same molecule, the Activity amounted to 70.6% in experiment [7], 78.8% in [8], 25.4% in [9] and 83.3% in [10].

Regarding `CCN1C(=O)NC2C(=C1C)C(=O)Nc1ccccc12` (stereo not given), the Activity in experiment [1] worked out at 81.1%; in [2], 3.4%; in experiment [3] it was 9.1%; in experiment [4], 4.8%; in [5], 86.5%; in [6], 6.7%. Also, the Activity in experiment [7] was determined as 58.1%; in experiment [8], 70.9%; in experiment [9], 10.5%; in [10], 89.1%.

Regarding `CC1=C2C(=O)Nc3cc(Cl)ccc3C2NC(=S)N1C` (stereo not given), the Activity worked out at 87.5% in experiment [1]; 9.5% in experiment [2]; 23.8% in experiment [3]; 11.2% in experiment [4]; 88.5% in experiment [5]; 17.8% in experiment [6]. Moreover, the Activity in [7] was determined as 68.7%; in experiment [8] it was 76.5%; in [9], 30.6%; in experiment [10] it was 90.2%.

As for `CCN1C(=O)NC2C(=C1C)C(=O)Nc1c(Cl)cccc12` (stereo not given), the Activity in experiment [1] turned out to be 80.6%; in experiment [2] it was 1.9%; in experiment [3], 8.1%; in [4] it was 2.3%; in experiment [5], 84.4%; in experiment [6], 4.3%. The Activity is 63.8% in experiment [7], 74.1% in experiment [8], 11.8% in experiment [9] and 86.7% in [10].

Take `CC1=C2C(=O)Nc3cccc(Cl)c3C2NC(=S)N1C` (stereo not given): the Activity in experiment [1] was 87.4%; in experiment [2], 7.7%; in [3], 15.3%; in experiment [4] it was 8.2%; in [5], 89.8%; in [6], 9.5%. Besides, the Activity in experiment [7] worked out at 68%; in experiment [8], 82.7%; in [9], 24.9%; in experiment [10] it was 92.3%.

For the molecule `CC1=C2C(=O)Nc3c(Cl)cccc3C2NC(=O)N1C` (stereo not given), the Activity in experiment [1] turned out to be 82.9%; in experiment [2] it was 3.1%; in experiment [3] it was 16.2%; in [4], 5.4%; in [5] it was 87.3%; in experiment [6], 10.2%. Further, the Activity stood at 66% in experiment [7], 77.3% in [8], 17.4% in [9] and 89.2% in experiment [10].

With `CC1=C2C(=O)Nc3ccccc3C2NC(=O)N1C` (stereo not given), the Activity in experiment [1] was found to be 80.8%; in experiment [2], 2.5%; in experiment [3], 9.8%; in [4], 6.6%; in experiment [5] it was 83.7%; in [6] it was 9.1%. For the same molecule, the Activity stood at 58.4% in [7], 71.8% in experiment [8], 12% in experiment [9] and 89.7% in [10].

For `CC1=C2C(=O)Nc3ccccc3C2NC(=S)N1C` (stereo not given), the Activity came to 77.2% in experiment [1]; 4% in [2]; 17.9% in experiment [3]; 8.2% in experiment [4]; 82.3% in [5]; 14.1% in experiment [6]. Besides, the Activity is 56.3% in experiment [7], 69.4% in [8], 26.2% in [9] and 88.2% in [10].

Consider `CCN1C(=O)NC2C(=C1C)C(=O)Nc1cccc(F)c12` (stereo not given), for which the Activity turned out to be 72.4% in experiment [1]; 3% in experiment [2]; 8.7% in experiment [3]; 4.6% in experiment [4]; 80.2% in [5]; 6% in experiment [6]. Moreover, the Activity in experiment [7] was determined as 12.5%; in experiment [8], 58.4%; in experiment [9] it was 9.8%; in [10], 83.1%.
